The source made the active and inactive calls. The calls are words filed in the database; no cut-off is given here.
Key:
[1] = Growth inhibition of human RPMI8266 cells; format: functional
In short: (§1)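 Five-dose testing was run within the NCI (Bethesda) in vitro Anticancer Screen Program on a panel of 53 human tumour cell lines from nine cancer types. Growth inhibition is reported as GI50.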

K562 = assay: Growth inhibition of human K562 cells; format: functional; in short: as §1
A549 = assay: Growth inhibition of human A549 cells; format: functional; in short: as §1
EKVX = assay: Growth inhibition of human EKVX cells; format: functional; in short: as §1
HOP-62 = assay: Growth inhibition of human HOP62 cells; format: functional; in short: as §1
HOP-92 = assay: Growth inhibition of human HOP92 cells; format: functional; in short: as §1
NCI-H226 = assay: Growth inhibition of human NCI-H226 cells; format: functional; in short: as §1
NCI-H23 = assay: Growth inhibition of human NCI-H23 cells; format: functional; in short: as §1
NCI-H322M = assay: Growth inhibition of human NCI-H322M cells; format: functional; in short: as §1
NCI-H460 = assay: Growth inhibition of human NCI-H460 cells; format: functional; in short: as §1
NCI-H522 = assay: Growth inhibition of human NCI-H522 cells; format: functional; in short: as §1
COLO 205 = assay: Growth inhibition of human COLO205 cells; format: functional; in short: as §1
HCC 2998 = assay: Growth inhibition of human HCC2998 cells; format: functional; in short: as §1
HCT-116 = assay: Growth inhibition of human HCT116 cells; format: functional; in short: as §1
HCT-15 = assay: Growth inhibition of human HCT15 cells; format: functional; in short: as §1
HT-29 = assay: Growth inhibition of human HT-29 cells; format: functional; in short: as §1
KM12 = assay: Growth inhibition of human KM12 cells; format: functional; in short: as §1
SW-620 = assay: Growth inhibition of human SW620 cells; format: functional
In short: (§2)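 Compounds that passed a preliminary screen were tested at five doses in the NCI (Bethesda) in vitro Anticancer Screen Program against a 53-line human tumour panel spanning leukemia, lung, colon, CNS, melanoma, ovarian, renal, prostate and breast. Growth inhibition is reported as GI50.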

SF-268 = assay: Growth inhibition of human SF268 cells; format: functional; in short: as §1
SF-295 = assay: Growth inhibition of human SF295 cells; format: functional; in short: as §1
SF-539 = assay: Growth inhibition of human SF539 cells; format: functional; in short: as §1
SNB-19 = assay: Growth inhibition of human SNB19 cells; format: functional; in short: as §2
SNB-75 = assay: Growth inhibition of human SNB75 cells; format: functional; in short: as §2
U-251 = assay: Growth inhibition of human U251 cells; format: functional; in short: as §2
A498 = assay: Growth inhibition of human A498 cells; format: functional; in short: as §1
786-0 = assay: Growth inhibition of human 786-0 cells; format: functional; in short: as §1
ACHN = assay: Growth inhibition of human ACHN cells; format: functional; in short: as §1
CAKI-1 = assay: Growth inhibition of human Caki1 cells; format: functional; in short: as §1
RXF 393 = assay: Growth inhibition of human RXF393 cells; format: functional; in short: as §1
SN12C = assay: Growth inhibition of human SN12C cells; format: functional; in short: as §2
TK-10 = assay: Growth inhibition of human TK10 cells; format: functional; in short: as §2
UO-31 = assay: Growth inhibition of human UO31 cells; format: functional; in short: as §2
PC-3 = assay: Growth inhibition of human PC3 cells; format: functional; in short: as §1
OVCAR-3 = assay: Growth inhibition of human OVCAR-3 cells; format: functional; in short: as §1
OVCAR-4 = assay: Growth inhibition of human OVCAR4 cells; format: functional; in short: as §1
OVCAR-5 = assay: Growth inhibition of human OVCAR5 cells; format: functional; in short: as §1
OVCAR-8 = assay: Growth inhibition of human OVCAR8 cells; format: functional; in short: as §1
NCI/ADR-RES = assay: Growth inhibition of human NCI/ADR-RES cells; format: functional; in short: as §1
SK-OV-3 = assay: Growth inhibition of human SKOV3 cells; format: functional; in short: as §2
MCF7 [2] = assay: Growth inhibition of human MCF7 cells; format: functional; in short: as §1
MDA-MB-231 = assay: Growth inhibition of human MDA-MB-231 cells; format: functional; in short: as §1
[3] = Growth inhibition of human Hs 578T cells; format: functional; in short: as §1
BT-549 = assay: Growth inhibition of human BT549 cells; format: functional; in short: as §1
T47D = assay: Growth inhibition of human T47D cells; format: functional; in short: as §2
LOX IMVI = assay: Growth inhibition of human LOXIMVI cells; format: functional; in short: as §1
Malme-3M = assay: Growth inhibition of human MALME-3M cells; format: functional; in short: as §1
M14 = assay: Growth inhibition of human M14 cells; format: functional; in short: as §1
MDA-MB-435 = assay: Growth inhibition of human MDA-MB-435 cells; format: functional; in short: as §1
SK-MEL-2 = assay: Growth inhibition of human SK-MEL-2 cells; format: functional; in short: as §1
SK-MEL-28 = assay: Growth inhibition of human SK-MEL-28 cells; format: functional; in short: as §1
SK-MEL-5 = assay: Growth inhibition of human SK-MEL-5 cells; format: functional; in short: as §1
UACC-257 = assay: Growth inhibition of human UACC257 cells; format: functional; in short: as §2
UACC-62 = assay: Growth inhibition of human UACC62 cells; format: functional; in short: as §2
MCF7 [4] = assay: Cell cycle arrest in human MCF7 cells assessed as accumulation at G0 phase at 10 uM after 24 hrs by FACS analysis; format: functional
In short: (§3)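 MCF-7 breast carcinoma cells were exposed to 10 µM test compound for 24 h, with DMSO as the vehicle control. Cell-cycle distribution was read by FACS as the percentage of cells in G0, G1, S and G2/M.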

MCF7 [5] = assay: Cell cycle arrest in human MCF7 cells assessed as accumulation at G1 phase at 10 uM after 24 hrs by FACS analysis; format: functional; in short: as §3
MCF7 [6] = assay: Cell cycle arrest in human MCF7 cells assessed as accumulation at S phase at 10 uM after 24 hrs by FACS analysis; format: functional; in short: as §3
MCF7 [7] = assay: Cell cycle arrest in human MCF7 cells assessed as accumulation at G2/M phase at 10 uM after 24 hrs by FACS analysis; format: functional; in short: as §3
MCF7 [8] = assay: Cell cycle arrest in human MCF7 cells assessed as accumulation at G0 phase at 30 uM after 24 hrs by FACS analysis; format: functional
In short: (§4)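 MCF-7 cells were treated at 30 µM for 24 h alongside a DMSO control. Fractions in G0, G1, S and G2/M phases were measured by FACS, and values are means of three experiments.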

MCF7 [9] = assay: Cell cycle arrest in human MCF7 cells assessed as accumulation at G1 phase at 30 uM after 24 hrs by FACS analysis; format: functional; in short: as §4
MCF7 [10] = assay: Cell cycle arrest in human MCF7 cells assessed as accumulation at S phase at 30 uM after 24 hrs by FACS analysis; format: functional; in short: as §4
MCF7 [11] = assay: Cell cycle arrest in human MCF7 cells assessed as accumulation at G2/M phase at 30 uM after 24 hrs by FACS analysis; format: functional; in short: as §4
MCF7 [12] = assay: Induction of apoptosis in human MCF7 cells assessed as decrease in procaspase 7 level at 30 uM after 24 hrs by Western blot analysis; format: functional, cell-based
In short: (§5)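 MCF-7 breast carcinoma cells were exposed to 30 µM compound for 24 h, with CA-4 as positive control. Cell lysates were then immunoblotted with antibodies to procaspase-7 and cleavage-specific PARP, using β-actin as loading control.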

MCF7 [13] = assay: Induction of apoptosis in human MCF7 cells assessed as […] in PARP cleavage at 30 uM after 24 hrs by Western blot analysis; format: functional, cell-based; in short: as §5

## COc1cc(/C=C/C(=O)c2cccc(-n3cc(-c4ccccc4)[nH]c3=O)c2)ccc1O
[1]
  GI50: 1.67 µM
K562
  GI50: 2.04 µM
A549
  GI50: 3.85 µM
EKVX
  GI50: 3.9 µM
HOP-62
  GI50: 1.48 µM
HOP-92
  GI50: 2.27 µM
NCI-H226
  GI50: 2.6 µM
NCI-H23
  GI50: 2.02 µM
NCI-H322M
  GI50: 3.39 µM
NCI-H460
  GI50: 1.95 µM
NCI-H522
  GI50: 2.36 µM
COLO 205
  GI50: 2.21 µM
HCC 2998
  GI50: 1.51 µM
HCT-116
  GI50: 1.4 µM
HCT-15
  GI50: 2.73 µM
HT-29
  GI50: 3.77 µM
KM12
  GI50: 1.61 µM
SW-620
  GI50: 2.29 µM
SF-268
  GI50: 2.07 µM
SF-295
  GI50: 3.04 µM
SF-539
  GI50: 1.91 µM
SNB-19
  GI50: 2.96 µM
SNB-75
  GI50: 3.9 µM
U-251
  GI50: 2.11 µM
A498
  GI50: 1.68 µM
786-0
  GI50: 1.35 µM
ACHN
  GI50: 2.5 µM
CAKI-1
  GI50: 2.19 µM
RXF 393
  GI50: 2.27 µM
SN12C
  GI50: 3.31 µM
TK-10
  GI50: 5.29 µM
UO-31
  GI50: 2.18 µM
PC-3
  GI50: 2.52 µM
OVCAR-3
  GI50: 2.29 µM
OVCAR-4
  GI50: 5.19 µM
OVCAR-5
  GI50: 2.04 µM
OVCAR-8
  GI50: 4.11 µM
NCI/ADR-RES
  GI50: 2.92 µM
SK-OV-3
  GI50: 3.76 µM
MCF7 [2]
  GI50: 1.55 µM
MDA-MB-231
  GI50: 3.36 µM
[3]
  GI50: 4.16 µM
BT-549
  GI50: 2.78 µM
T47D
  GI50: 2.7 µM
LOX IMVI
  GI50: 1.88 µM
Malme-3M
  GI50: 2.67 µM
M14
  GI50: 2.61 µM
MDA-MB-435
  GI50: 2.14 µM
SK-MEL-2
  GI50: 3.65 µM
SK-MEL-28
  GI50: 1.85 µM
SK-MEL-5
  GI50: 1.59 µM
UACC-257
  GI50: 6.81 µM
UACC-62
  GI50: 2.01 µM
MCF7 [4]
  Activity: 11.17%
MCF7 [5]
  Activity: 25.85%
MCF7 [6]
  Activity: 14.13%
MCF7 [7]
  Activity: 48.85%
MCF7 [8]
  Activity: 40.05%
MCF7 [9]
  Activity: 49.91%
MCF7 [10]
  Activity: 2.41%
MCF7 [11]
  Activity: 7.63%
MCF7 [12]
  Activity: Active
MCF7 [13]
  Activity: Active
